The target of data set [1] is T1, Cannabinoid receptor 1 (Homo sapiens, UniProt P21554). The data set can be described thus: biochemical. The data set is classed as cell-based, CHO.
Data set [2] in a line: Normalised area under the concentration time curve in rat. The data set is classed as ADME. Put shortly: (§1)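 Male Sprague–Dawley rats dosed 1.0 mg/kg iv via an implanted cannula (n = 1 or 2) and 2.0 mg/kg po by gavage (n = 3). Both doses were formulated at 1 mg/mL in TWEEN 80:EtOH:water (10:23:67). Plasma drug levels were measured by LC–MS/MS after protein precipitation, and PK parameters were derived. AUC was normalised to dose.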

Data set [3] in a line: Oral bioavailability in rat. As to conditions: in vivo. The format is ADME, organism-based. Put shortly: as §1
Data set [4] in a line: Half life in rat. The format is ADME. The following applies: in vivo. Put shortly:
as §1

The target of data set [5] is T1, Cannabinoid receptor 1. Description: Effective concentration against human recombinant cannabinoid receptor type 1 expressed in Chinese Hamster Ovary (CHO) cells. The data set is classed as cell-based. Put shortly:
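Functional assay on recombinant human CB1 receptor expressed in CHO cells, run in the presence of forskolin.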

The nature of data set [6]: Plasma clearance in rat. The data set is classed as ADME, organism-based. The following applies: read-out: Clp. The method in brief:
as §1

A short description of data set [7]: Volume distribution at steady state in rat. The data set is classed as ADME, organism-based. The following applies: in vivo, read-out: Vdss. The method in brief:
as §1

Data set [8] can be described thus: Brain-to-plasma ratio after 1 hr in rat. The data set is classed as ADME. The method in brief:
(§2)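 Male Sprague-Dawley rats given 1.0 mg/kg iv by tail vein, formulated at 1 mg/mL in TWEEN 80:EtOH:water (10:23:67). Sampled at 0.25, 1, 2 and 4 h (n = 3 per time point). Plasma and brain levels measured by LC–MS/MS and expressed as the brain/plasma ratio.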

Data set [9] in a line: Brain-to-plasma ratio after 2 hrs in rat. The data set is classed as ADME. The method in brief:
as §2

The nature of data set [10]: (§3) Brain-to-plasma ratio after 4 hrs in rat. The format is ADME. The method in brief: as §2
The nature of data set [11]: Brain-to-plasma ratio after 0.25 hrs in rat. The format is ADME. Put shortly:
as §2

Data set [12] is described as follows: as §3. The following applies: read-out: B/P. The data set is classed as ADME, cell-free. Put shortly:
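Male Sprague-Dawley rats were given 1.0 mg/kg iv via the tail vein, formulated at 1 mg/mL in TWEEN 80:EtOH:water (10:23:67). Three rats were used at each time point (0.25, 1, 2 and 4 h). Brain and plasma concentrations were measured by LC–MS/MS, and the brain-to-plasma ratio was taken at each time.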

The record followed here is ChEMBL document CHEMBL1142014, “Synthesis and activity of 4,5-diarylimidazoles as human CB1 receptor inverse agonists” (Bioorg Med Chem Lett, 2005).

T1 sequence (P21554 whole entry): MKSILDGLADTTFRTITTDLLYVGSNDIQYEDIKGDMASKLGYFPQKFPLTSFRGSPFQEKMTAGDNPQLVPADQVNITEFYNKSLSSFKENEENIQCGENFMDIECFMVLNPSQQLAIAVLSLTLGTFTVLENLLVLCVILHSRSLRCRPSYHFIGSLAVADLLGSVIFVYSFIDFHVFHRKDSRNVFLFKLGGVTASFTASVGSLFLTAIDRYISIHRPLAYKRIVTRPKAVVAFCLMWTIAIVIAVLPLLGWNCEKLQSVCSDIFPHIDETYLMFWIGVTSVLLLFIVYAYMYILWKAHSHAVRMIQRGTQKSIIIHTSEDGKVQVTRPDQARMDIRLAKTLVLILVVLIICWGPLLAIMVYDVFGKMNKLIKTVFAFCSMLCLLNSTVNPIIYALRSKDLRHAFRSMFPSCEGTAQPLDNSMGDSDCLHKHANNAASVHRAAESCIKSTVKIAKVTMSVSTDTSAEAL

Regarding `O=C(NC1CCCCC1)c1nc(-c2ccc(Cl)cc2)c(-c2ccc(Cl)cc2)o1`, the IC50 (commonly the point on the concentration scale where inhibition reaches its midpoint) against Cannabinoid receptor 1 [1] is 500 nM.
As for `Cn1c(C(=O)NC2CCCCC2)nc(-c2ccc(Cl)cc2Cl)c1-c1ccc(Cl)cc1`, the AUC nom in data set [2] amounted to 1.8 µM·kg·h/mg. Besides, the IC50 at Cannabinoid receptor 1 [1] is 4 nM. Besides, the bioavailability – broadly, the share of a dose that reaches the circulation, judged against a reference dose that is usually intravenous – in [3] amounted to 30%. Also, the half-life (usually how long it takes for the measured level to halve) in [4] is 1.9 h. On Cannabinoid receptor 1 [5], the EC50 – broadly, the concentration giving half of the maximal effect – was found to be 18 nM. Also, the clearance in [6] was 20 mL/min/kg. In addition, in data set [7], the Vd came to 1.9 L/kg. Moreover, the Kp at 1 h in data set [8] was 2.1. In addition, in data set [9], the Kp at 2 h came out at 1.3. Moreover, the Kp at 4 h in data set [10] was 2.6. For the same compound, in data set [11], the Kp at 0.25 h was 0.8.
As to `CCn1c(C(=O)NC2CCCCC2)nc(-c2ccc(Cl)cc2Cl)c1-c1ccc(Cl)cc1`, the 50% inhibitory concentration (IC50) against Cannabinoid receptor 1 [1] amounted to 4.1 nM.
For `Cn1c(C(=O)NN2CCCCC2)nc(-c2ccc(Cl)cc2Cl)c1-c1ccc(Cl)cc1Cl`, the IC50 against Cannabinoid receptor 1 [1] came to 16 nM.
On the same count and under the same terms, next, `Cn1c(C(=O)NN2CCCCC2)nc(-c2ccc(Cl)cc2)c1-c1ccc(Cl)cc1Cl`: 190 nM.
Still for that read-out and setting: next, `CCCCCCNC(=O)c1nc(-c2ccc(Cl)cc2)c(-c2ccc(Cl)cc2)n1C`: 540 nM; `Cn1c(C(=O)N2CCCCC2)nc(-c2ccc(Cl)cc2)c1-c1ccc(Cl)cc1`: 1100 nM; `Cn1c(C(=O)NC2CCCCCC2)nc(-c2ccc(Cl)cc2Cl)c1-c1ccc(Cl)cc1`: 8 nM.
Regarding `O=C(NC1CCCCC1)c1nc(-c2ccc(Cl)cc2Cl)c(-c2ccc(Cl)cc2Cl)o1`, on Cannabinoid receptor 1 [1], inhibition was half-maximal at 70 nM (IC50).
Same read-out and setting: for `Cc1ccc(-c2nc(C(=O)NC3CCCCC3)n(C)c2-c2ccc(C)cc2)cc1` the value was 900 nM.
Still for that read-out and setting: for `O=C(NN1CCCCC1)c1nc(-c2ccc(Cl)cc2)c(-c2ccc(Cl)cc2Cl)o1` the value was 470 nM; for `O=C(NC1CCCCC1)c1nc(-c2ccc(Cl)cc2)c(-c2ccc(Cl)cc2Cl)o1`, 1000 nM.
The same measure, in the same setting: next, `CN(C(=O)c1nc(-c2ccc(Cl)cc2Cl)c(-c2ccc(Cl)cc2)n1C)C1CCCCC1`: 70 nM.
As for `Cn1c(C(=O)NC(C)(C)C)nc(-c2ccc(Cl)cc2)c1-c1ccc(Cl)cc1`, on Cannabinoid receptor 1 [1], the IC50 is 900 nM.
Same read-out and setting: for `O=C(NN1CCCCC1)c1nc(-c2ccc(Cl)cc2Cl)c(-c2ccc(Cl)cc2Cl)o1` the value was 200 nM; for `O=C(NN1CCCCC1)c1nc(-c2ccc(Cl)cc2Cl)c(-c2ccc(Cl)cc2)o1`, 260 nM.
Still for that read-out and setting: for `O=C(NC1CCCCC1)c1nc(-c2ccc(Cl)cc2Cl)c(-c2ccc(Cl)cc2)o1` the value was 80 nM.
In the case of `O=C(NN1CCCCC1)c1nc(-c2ccc(Cl)cc2)c(-c2ccc(Cl)cc2)[nH]1`, the concentration for half-maximal inhibition (IC50) at Cannabinoid receptor 1 [1] is 6000 nM.
Same read-out and setting: next, `Cn1c(C(=O)NN2CCCCC2)nc(-c2ccccc2)c1-c1ccccc1`: 1900 nM.
Same read-out and setting: for `Cn1c(C(=O)NC2CCCC2)nc(-c2ccc(Cl)cc2Cl)c1-c1ccc(Cl)cc1` the value was 17 nM.
Still for that read-out and setting: next, `Cn1c(C(=O)NC2CCCCC2)nc(-c2ccc(Cl)cc2Cl)c1-c1ccc(Cl)cc1Cl`: 5.2 nM.
Consider `Cn1c(C(=O)NN2CCCCC2)nc(-c2ccc(Cl)cc2)c1-c1ccc(Cl)cc1`, for which inhibition against Cannabinoid receptor 1 [1] was half-maximal at 260 nM (IC50). Moreover, the EC50 at Cannabinoid receptor 1 [5] stood at 100 nM.
As for `Cn1c(C(=O)N2CCCCC2)nc(-c2ccccc2)c1-c1ccccc1`, the IC50 against Cannabinoid receptor 1 [1] is 19000 nM.
Same read-out and setting: next, `Cn1c(C(=O)Nc2ccccc2)nc(-c2ccc(Cl)cc2Cl)c1-c1ccc(Cl)cc1`: 60 nM.
Take `Cn1c(C(=O)NC2CCCCC2)nc(-c2ccc(Cl)cc2)c1-c1ccc(Cl)cc1`: at Cannabinoid receptor 1 [1], inhibition was half-maximal at 450 nM (IC50). The 50% effective concentration (EC50) on Cannabinoid receptor 1 [5] was determined as 500 nM.
At Cannabinoid receptor 1 [1], `Cn1c(C(=O)NC2CCCCC2)nc(-c2ccc(Cl)cc2)c1-c1ccc(Cl)cc1Cl` showed a half-maximal inhibitory concentration (IC50) of 46 nM.
As to `Cn1c(C(=O)NN2CCCCC2)nc(-c2ccc(Cl)cc2Cl)c1-c1ccc(Cl)cc1`, the AUC nom in [2] came out at 1.3 µM·kg·h/mg. On Cannabinoid receptor 1 [1], this compound had a half-inhibitory concentration (IC50) of 6.1 nM. Also, the bioavailability in [3] turned out to be 50%. In [4], this compound showed a half-life of 2.4 h. For the same compound, the EC50 on Cannabinoid receptor 1 [5] was 5 nM. In [12], the Kp at 4 h is 3.4. Also, the clearance in data set [6] was 28 mL/min/kg. The Vd in data set [7] worked out at 3.7 L/kg. Moreover, in [8], the Kp at 1 h is 3.6. In addition, the Kp at 2 h in [9] stood at 2.9. In addition, the Kp at 0.25 h in data set [11] was 3.
